The source of these data is ChEMBL document CHEMBL1145946, “Novel lavendamycin analogues as potent HIV-reverse transcriptase inhibitors: synthesis and evaluation of anti-reverse transcriptase activity of amide and ester analogues of lavendamycin” (J Med Chem, 2003).

Assay [1] addresses Human immunodeficiency virus type 1 reverse transcriptase (Human immunodeficiency virus 1, UniProt Q72547). Briefly: Inhibitory activity against HIV-reverse transcriptase (HIV-RT).
The species named for another assay is Mus musculus. In words: Cellular cytotoxicity in normal mouse spleen stimulated with concanavalin A. In kind it is functional. The method in brief: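 Normal murine spleen cells at 2.5 × 10^6 or 5 × 10^6 cells/mL in complete RPMI 1640 with 10% FCS, stimulated with ConA 2.5 µg/mL. Analogue range added in triplicate, incubated 48 h at 37 °C, 5% CO2. MTT then added for 4-6 h, formazan dissolved in acidified 2-propanol, OD at 600 nm. CC50 by linear interpolation against untreated controls.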

For the next assay, the system named is H9. Briefly: Cellular cytotoxicity against human lymphocytic cell lines H-9. The format is functional. The method in brief:
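H-9 and CCRF-CEM human lymphocytic lines subcultured in complete RPMI 1640 with 10% FCS, without ConA or β-mercaptoethanol, at 6.25 × 10^5 and 2 × 10^6 cells/mL. Triplicate wells given a range of analogue concentrations at 37 °C, 5% CO2 for 48 h, then MTT 4-6 h, read at 600 nm. CC50 by linear interpolation versus untreated cells; data from both lines pooled.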

As to `CC(=O)NC1=CC(=O)c2ccc(-c3[nH]c(C(N)=O)cc4c5ccccc5nc3-4)nc2C1=O`, in assay [1], the IC50 came out at 12.7 µM. For the same compound, the CC50 in the assay filed under Mus musculus is 50 µM; in the assay on H9, 95 µM.

The compound `CC(=O)NC1=CC(=O)c2ccc(-c3[nH]c(C(=O)O)cc4c5ccccc5nc3-4)nc2C1=O` returned an IC50 in assay [1] of 13.3 µM. The half-maximal cytotoxic concentration (CC50) in the assay filed under Mus musculus amounted to 47 µM; in the assay on H9 it was 81 µM.

In assay [1], `COC(=O)c1[nH]c(-c2ccc3c(n2)C(=O)C(NC(C)=O)=CC3=O)c2nc3ccccc3c-2c1C` gave an IC50 of 15.1 µM. Besides, the results for the CC50 in the assay filed under Mus musculus and in the assay on H9 were 62 µM and 31 µM, respectively.

Regarding `CC(=O)NC1=CC(=O)c2ccc(-c3[nH]c(C(=O)OCCOP(=O)(O)O)cc4c5ccccc5nc3-4)nc2C1=O`, 3 µM corresponded to half-maximal inhibition in assay [1] (IC50). For the same compound, the results for the CC50 in the assay filed under Mus musculus and in the assay on H9 were 29 µM and 27 µM, respectively.

In turn, `CCCCOC(=O)c1cc2c([nH]c3ccccc32)c(-c2ccc3c(n2)C(=O)C(NC(=O)CCC)=CC3=O)n1` [LAV12] returned an IC50 in assay [1] of 5.8 µM. For the same compound, the results for the CC50 in the assay listed under Mus musculus and with H9 were 81 µM and 50 µM, respectively.
